In ChEMBL document CHEMBL3864129, “Polybrominated Diphenyl Ethers: Structure Determination and Trends in Antibacterial Activity” (J Nat Prod, 2016):
Converted amounts (≈) assume the structure as drawn.

What was measured:
[1] = system: Enterococcus faecium; test: Antimicrobial activity against Enterococcus […] ATCC 29212 by CLSI M07-A9 method; type: functional
Method in brief: (§1)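 Laboratory strains tested following CLSI guidelines. Each compound was run in duplicate in at least two independent experiments, and the MIC was recorded.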

[2] = system: Enterococcus faecium; test: Antimicrobial activity against Enterococcus […] ATCC 51299 by CLSI M07-A9 method; type: functional; method in brief: as §1
[3] = system: Pseudomonas aeruginosa; test: Antimicrobial activity against Pseudomonas aeruginosa ATCC 27853 by CLSI M07-A9 method; type: functional; method in brief: as §1
[4] = Cytotoxicity against human HCT116 cells assessed as decrease in cell viability after 24 hrs by MTT assay; type: toxicity, cell-based, HCT-116
[5] = system: Staphylococcus aureus; test: Antimicrobial activity against Staphylococcus aureus ATCC 43300 by CLSI M07-A9 method; type: functional; method in brief: as §1
[6] = Cytotoxicity against African green monkey BSC1 cells assessed as decrease in cell viability after 24 hrs by MTT assay; type: toxicity, cell-based, Chlorocebus aethiops, BSC-1; conditions: for IC50: bsc-1; for IC50 at 24 h: African green monkey (Chlorocebus aethiops), BSC1 cells
[7] = system: Candida albicans; test: Antimicrobial activity against Candida albicans ATCC 28517 by CLSI M07-A9 method; type: functional; method in brief: as §1
[8] = system: Staphylococcus aureus; test: Antimicrobial activity against Staphylococcus aureus ATCC 29213 by CLSI M07-A9 method; type: functional; method in brief: as §1
[9] = system: Escherichia coli; test: Antimicrobial activity against Escherichia coli ATCC 25922 by CLSI M07-A9 method; type: functional; method in brief: as §1

In the case of Oc1cc(Br)cc(Br)c1Oc1cc(Br)cc(Br)c1O, the MIC [1] is reported as 3.1 µg/mL (≈ 5.99 µM), the MIC [2] is reported as 1.6 µg/mL (≈ 3.09 µM) and the MIC [3] is reported as over 50 µg/mL. It also gave an MNTC at 24 h [4] of 50 µg/mL, an MIC [5] of 1.25 µg/mL (≈ 2.41 µM) and an IC50 [6] of over 50 µg/mL. It also gave an MIC [7] of over 50 µg/mL and an MIC [8] of 1.6 µg/mL (≈ 3.09 µM).
Work on Cc1onc(-c2ccccc2)c1C(=O)N[C@@H]1C(=O)N2[C@@H]1SC(C)(C)[C@@H]2C(=O)O [OXACILLIN] yielded an MIC [2] of 32 µg/mL (≈ 79.7 µM), an MIC [5] of over 32 µg/mL and an MIC [8] of 0.13 µg/mL (≈ 0.324 µM).
Molecule COc1cc(Br)c(Br)c(Br)c1Oc1cc(Br)cc(Br)c1OC has an MIC [1] of over 50 µg/mL, an MIC [2] of over 50 µg/mL and an MIC [3] of over 50 µg/mL. The MIC [9] was over 50 µg/mL, the MNTC at 24 h [4] was 50 µg/mL and the MIC [5] was over 50 µg/mL. It also gave an IC50 [6] of over 50 µg/mL, an MIC [7] of over 50 µg/mL and an MIC [8] of over 50 µg/mL.
For Oc1c(Oc2ccc(Br)cc2Br)cc(Br)c(Br)c1Br, the MIC [1] was 1.2 µg/mL (≈ 2.07 µM), the MIC [2] was 1.2 µg/mL (≈ 2.07 µM) and the MIC [9] was over 100 µg/mL. The MIC [5] was 0.4 µg/mL (≈ 0.689 µM), the IC50 [6] was 15 µg/mL (≈ 25.8 µM) and the MIC [8] was 3.7 µg/mL (≈ 6.37 µM).
For Oc1cc(Br)cc(Br)c1O, the MIC [1] was 12.5 µg/mL (≈ 46.7 µM), the MIC [2] was 25 µg/mL (≈ 93.3 µM) and the MIC [3] was over 50 µg/mL. The MIC [9] was over 100 µg/mL, the MNTC at 24 h [4] was 50 µg/mL and the MIC [5] was over 50 µg/mL. The IC50 [6] was over 50 µg/mL, the MIC [7] was over 50 µg/mL and the MIC [8] was 100 µg/mL (≈ 373 µM).
Oc1c(Br)cc(Br)cc1Oc1c(Br)cc(Br)c(Br)c1O gave an MIC [1] of 1.6 µg/mL (≈ 2.68 µM), an MIC [2] of 0.78 µg/mL (≈ 1.31 µM) and an MIC [3] of over 50 µg/mL. It also gave an MNTC at 24 h [4] of 50 µg/mL, an MIC [5] of 0.16 µg/mL (≈ 0.268 µM) and an IC50 [6] of over 50 µg/mL. For the same molecule, the MIC [7] was over 50 µg/mL and the MIC [8] was 0.78 µg/mL (≈ 1.31 µM).
With Oc1c(Br)cc(Br)cc1Oc1cc(Br)c(Br)c(Br)c1O the MIC [1] was 1.6 µg/mL (≈ 2.68 µM), the MIC [2] was 0.78 µg/mL (≈ 1.31 µM) and the MNTC at 24 h [4] was 50 µg/mL. For the same molecule, the MIC [5] was 0.16 µg/mL (≈ 0.268 µM), the IC50 [6] was over 50 µg/mL and the MIC [7] was over 50 µg/mL. The MIC [8] was 0.31 µg/mL (≈ 0.52 µM).
Oc1cc(Br)c(Br)cc1Oc1ccc(Br)cc1Br gave an MIC [1] of 0.4 µg/mL (≈ 0.797 µM), an MIC [2] of 0.4 µg/mL (≈ 0.797 µM) and an MIC [9] of 12.5 µg/mL (≈ 24.9 µM). For the same molecule, the MIC [5] was 0.015 µg/mL (≈ 0.0299 µM), the IC50 [6] was 8.8 µg/mL (≈ 17.5 µM) and the MIC [8] was 0.14 µg/mL (≈ 0.279 µM).
Molecule Oc1c(Br)cc(Br)cc1Oc1ccc(Br)cc1Br has an MIC [1] of 0.8 µg/mL (≈ 1.59 µM), an MIC [2] of 0.8 µg/mL (≈ 1.59 µM) and an MIC [9] of over 100 µg/mL. For the same molecule, the MIC [5] was 0.19 µg/mL (≈ 0.379 µM), the IC50 [6] was 32 µg/mL (≈ 63.8 µM) and the MIC [8] was 0.78 µg/mL (≈ 1.55 µM).
Molecule Oc1cc(Br)cc(Br)c1Oc1ccc(Br)cc1Br has an MIC [1] of 1.2 µg/mL (≈ 2.39 µM), an MIC [2] of 1.2 µg/mL (≈ 2.39 µM) and an MIC [3] of over 50 µg/mL. It also gave an MIC [9] of 3.1 µg/mL (≈ 6.18 µM), an MIC [5] of 0.08 µg/mL (≈ 0.159 µM) and an IC50 [6] of 7 µg/mL (≈ 13.9 µM). For the same molecule, the MIC [7] was over 50 µg/mL and the MIC [8] was 0.042 µg/mL (≈ 0.0837 µM).
In the case of Oc1c(Br)cc(Br)cc1Oc1c(O)c(Br)c(Br)c(Br)c1Br, the MIC [1] is reported as 0.78 µg/mL (≈ 1.15 µM), the MIC [2] is reported as 0.39 µg/mL (≈ 0.577 µM) and the MNTC at 24 h [4] is reported as 50 µg/mL. The MIC [5] was 0.16 µg/mL (≈ 0.237 µM), the IC50 [6] was over 50 µg/mL and the MIC [8] was 0.39 µg/mL (≈ 0.577 µM).
For COc1c(Br)cc(Br)cc1Oc1c(Br)c(Br)cc(Br)c1OC, the MIC [1] was 50 µg/mL (≈ 80 µM), the MIC [2] was over 50 µg/mL and the MIC [3] was over 50 µg/mL. The MIC [9] was over 50 µg/mL, the MNTC at 24 h [4] was 50 µg/mL and the MIC [5] was over 50 µg/mL. For the same molecule, the IC50 at 24 h [6] was over 50 µg/mL, the MIC [7] was over 50 µg/mL and the MIC [8] was over 50 µg/mL.
For COc1c(Br)cc(Br)cc1Oc1c(Br)c(OC)c(Br)c(Br)c1OC, the MIC [1] was 13 µg/mL (≈ 19.9 µM), the MIC [2] was 13 µg/mL (≈ 19.9 µM) and the MIC [3] was over 50 µg/mL. The MIC [9] was over 50 µg/mL, the MNTC at 24 h [4] was 50 µg/mL and the MIC [5] was 3.1 µg/mL (≈ 4.73 µM). For the same molecule, the IC50 [6] was over 50 µg/mL, the MIC [7] was over 50 µg/mL and the MIC [8] was 3.1 µg/mL (≈ 4.73 µM).
With COc1c(Br)cc(Br)cc1Oc1cc(Br)c(Br)c(Br)c1OC the MIC [1] was over 50 µg/mL, the MIC [2] was over 50 µg/mL and the MIC [3] was over 50 µg/mL. The MIC [9] was over 50 µg/mL, the MNTC at 24 h [4] was 50 µg/mL and the MIC [5] was over 50 µg/mL. For the same molecule, the IC50 at 24 h [6] was over 50 µg/mL, the MIC [7] was over 50 µg/mL and the MIC [8] was over 50 µg/mL.
Oc1cc(Br)c(Br)c(Br)c1Oc1cc(Br)cc(Br)c1O showed an MIC [1] of 0.39 µg/mL (≈ 0.654 µM), an MIC [2] of 0.39 µg/mL (≈ 0.654 µM) and an MIC [9] of 25 µg/mL (≈ 41.9 µM). For the same molecule, the MNTC at 24 h [4] was 50 µg/mL, the MIC [5] was 0.078 µg/mL (≈ 0.131 µM) and the IC50 [6] was over 50 µg/mL. It also gave an MIC [7] of over 50 µg/mL and an MIC [8] of 0.31 µg/mL (≈ 0.52 µM).
For Oc1c(Br)cc(Br)cc1Oc1c(O)c(Br)cc(Br)c1Br, the MIC [1] was 3.1 µg/mL (≈ 5.2 µM), the MIC [2] was 3.1 µg/mL (≈ 5.2 µM) and the MIC [3] was over 50 µg/mL. It also gave an MIC [9] of 100 µg/mL (≈ 168 µM), an MNTC at 24 h [4] of 50 µg/mL and an MIC [5] of 0.31 µg/mL (≈ 0.52 µM). It also gave an IC50 [6] of over 50 µg/mL, an MIC [7] of over 50 µg/mL and an MIC [8] of 1.6 µg/mL (≈ 2.68 µM).
For Oc1ccccc1Oc1ccccc1O, the MIC [1] was over 50 µg/mL, the MIC [2] was over 50 µg/mL and the Activity [9] was “Non-Toxic”. For the same molecule, the MIC [5] was 50 µg/mL (≈ 247 µM) and the MIC [8] was 50 µg/mL (≈ 247 µM).
Work on C[C@@H]1[C@H](O)[C@@H](C)/C=C/C=C/C=C/C=C/C=C/C=C/C=C/[C@H](O[C@@H]2O[C@H](C)[C@@H](O)[C@H](N)[C@@H]2O)C[C@@H]2O[C@](O)(C[C@@H](O)C[C@@H](O)[C@H](O)CC[C@@H](O)C[C@@H](O)CC(=O)O[C@H]1C)C[C@H](O)[C@H]2C(=O)O [AMPHOTERICIN B] yielded an MIC [7] of under 7.8 µg/mL.
With GENTAMICIN the MIC [3] was 1 µg/mL.
COc1c(Br)cc(Br)cc1Oc1c(Br)cc(Br)c(Br)c1OC gave an MIC [3] of over 50 µg/mL, an MIC [9] of over 50 µg/mL and an MNTC at 24 h [4] of 50 µg/mL. The MIC [5] was over 50 µg/mL, the IC50 [6] was over 50 µg/mL and the MIC [7] was over 50 µg/mL. The MIC [8] was over 50 µg/mL.
Molecule COc1c(Br)cc(Br)cc1Oc1ccc(Br)cc1Br has an MIC [1] of 11 µg/mL (≈ 21.3 µM), an MIC [2] of 11 µg/mL (≈ 21.3 µM) and an MIC [9] of over 100 µg/mL. The MIC [5] was 0.4 µg/mL (≈ 0.775 µM), the IC50 [6] was 35 µg/mL (≈ 67.9 µM) and the MIC [8] was 3.7 µg/mL (≈ 7.17 µM).
In the case of Oc1c(Br)c(Br)c(Br)c(Br)c1Oc1ccc(Br)cc1Br, the MIC [1] is reported as 33 µg/mL (≈ 50 µM), the MIC [2] is reported as 33 µg/mL (≈ 50 µM) and the MIC [9] is reported as over 100 µg/mL. It also gave an MIC [5] of 0.8 µg/mL (≈ 1.21 µM), an IC50 [6] of 29 µg/mL (≈ 44 µM) and an MIC [8] of 1.6 µg/mL (≈ 2.43 µM).
Molecule COc1c(Br)c(Br)c(O)c(Oc2cc(Br)cc(Br)c2O)c1Br has an MIC [1] of 3.1 µg/mL (≈ 4.95 µM), an MIC [2] of 1.56 µg/mL (≈ 2.49 µM) and an MIC [3] of over 50 µg/mL. It also gave an MIC [9] of over 50 µg/mL, an MNTC at 24 h [4] of 50 µg/mL and an MIC [5] of 0.39 µg/mL (≈ 0.622 µM). The IC50 [6] was over 50 µg/mL, the MIC [7] was over 50 µg/mL and the MIC [8] was 0.78 µg/mL (≈ 1.24 µM).
